The source of these data is ChEMBL document CHEMBL1145211, “Substituted 5,5'-diphenyl-2-thioxoimidazolidin-4-one as CB1 cannabinoid receptor ligands: synthesis and pharmacological evaluation” (J Med Chem, 2005).

Experiment [1] deals with Cannabinoid receptor 2 (Homo sapiens) (UniProt P34972). Nature of the experiment: Displacement of [3H]CP-55940 from human CB2 receptor expressed in CHO cells at 10 uM. The class given is cell-based. The method in brief:
(§1)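 Membranes (40 µg) from CHO cells stably expressing human CB1 or CB2, with 1 nM [3H]SR141716A (CB1) or 1 nM [3H]CP-55,940 (CB2), and compound at 10 µM. Incubated 1 h at 30 °C in Tris-HCl pH 7.4 with MgCl2, EDTA and 0.5% BSA. Nonspecific binding defined with 10 µM HU-210. Bound ligand recovered on PEI-treated GF/B filters for scintillation counting; reported as % radioligand displaced.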
For orientation: In a radioligand displacement assay an active substance lowers the binding of a labelled ligand.

For experiment [2], the target named is T1, Cannabinoid receptor 1 (Homo sapiens, UniProt P21554). Kind of experiment: Displacement of [3H]SR-141,716A from human Cannabinoid receptor 1 (CB1 receptor) expressed in CHO cells at 10 uM. The class given is cell-based. A digest of the protocol:
as §1

Experiment [3] concerns the target T1, Cannabinoid receptor 1. Kind of experiment: biochemical. It counts as cell-based, CHO.
Experiment [4] concerns the target T1, Cannabinoid receptor 1. To be noted: CHO, at 10 µM.
Experiment [5] concerns the target T1, Cannabinoid receptor 1. Kind of experiment: Inhibition of [3H]SR-141,716A binding to human CB1 receptor expressed in CHO cells. The class given is cell-based. A digest of the protocol:
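Competition curves on hCB1-CHO membranes (40 µg) with 1 nM [3H]SR141716A and varying compound concentrations, up to 10^-5 M. Incubated 1 h at 30 °C, pH 7.4, 0.5% BSA; final DMSO below 0.1%. Nonspecific binding defined with 10 µM HU-210; filtration, then counting. Ki derived from IC50 by nonlinear fitting and Cheng-Prusoff (Kd 1.13 nM). Mean ± SEM of at least four experiments, each in duplicate.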

Experiment [6] deals with T1, Cannabinoid receptor 1. To be noted: CHO, 10 uM.

pKi: −log10 of the molar value.

For orientation: pKi means the negative decadic logarithm of the Ki, by convention in mol/L. A high value points to a small Ki.

T1 sequence (P21554 whole entry): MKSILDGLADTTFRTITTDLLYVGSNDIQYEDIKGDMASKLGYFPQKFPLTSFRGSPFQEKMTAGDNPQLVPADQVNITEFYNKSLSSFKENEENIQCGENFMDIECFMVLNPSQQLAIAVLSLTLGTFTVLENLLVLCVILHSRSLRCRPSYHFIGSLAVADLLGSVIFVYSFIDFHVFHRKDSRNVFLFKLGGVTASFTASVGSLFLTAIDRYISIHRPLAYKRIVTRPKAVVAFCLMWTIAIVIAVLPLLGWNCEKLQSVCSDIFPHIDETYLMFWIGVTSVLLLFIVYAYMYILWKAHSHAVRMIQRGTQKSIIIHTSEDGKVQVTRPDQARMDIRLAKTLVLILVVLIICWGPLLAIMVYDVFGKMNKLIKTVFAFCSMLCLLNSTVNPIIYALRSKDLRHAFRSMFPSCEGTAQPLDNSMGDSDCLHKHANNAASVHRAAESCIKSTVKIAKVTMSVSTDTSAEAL
Cannabinoid receptor 2 (Homo sapiens), sequence (P34972 whole entry): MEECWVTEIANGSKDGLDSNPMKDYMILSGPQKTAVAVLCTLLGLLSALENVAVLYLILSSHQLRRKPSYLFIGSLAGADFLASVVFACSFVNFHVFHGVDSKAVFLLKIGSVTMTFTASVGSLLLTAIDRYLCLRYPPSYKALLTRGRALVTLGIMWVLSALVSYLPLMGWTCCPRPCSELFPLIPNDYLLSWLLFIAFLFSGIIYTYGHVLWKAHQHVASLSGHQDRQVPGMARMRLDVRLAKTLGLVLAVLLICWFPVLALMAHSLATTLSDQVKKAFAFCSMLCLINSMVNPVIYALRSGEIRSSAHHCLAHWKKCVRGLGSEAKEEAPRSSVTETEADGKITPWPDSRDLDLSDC

In the case of `O=C1N(Cc2ccccc2)C(=S)NC1(c1ccc(Cl)cc1)c1ccc(Cl)cc1`, the Displacement in experiment [1] is less than 15%; at Cannabinoid receptor 1 [2], 74.2%. Moreover, at Cannabinoid receptor 1 [3], the negative-log Ki (pKi) is 5.66. For the same compound, the Decrease at Cannabinoid receptor 1 [4] was -74%.

`O=C1N(Cc2ccccc2)C(=S)NC1(c1ccc(Br)cc1)c1ccc(Br)cc1`: the Displacement in experiment [1] is less than 10%; on Cannabinoid receptor 1 [2], 76%. The negative-log Ki (pKi) on Cannabinoid receptor 1 [3] was 6.00. The Decrease at Cannabinoid receptor 1 [4] is -74%.

Take `C=CCN1C(=O)C(c2ccccc2)(c2ccccc2)NC1=S`: the Displacement was less than 15% in experiment [1] and 40% on Cannabinoid receptor 1 [2].

As for `O=C1N(CCc2ccccc2)C(=S)NC1(c1ccc(Cl)cc1)c1ccc(Cl)cc1`, the Displacement was less than 15% in experiment [1] and 79.4% on Cannabinoid receptor 1 [2]. At Cannabinoid receptor 1 [3], this compound had a pKi of 5.42.

As for `CCN1C(=O)C(c2ccccc2)(c2ccccc2)NC1=S`, the Displacement in experiment [1] was less than 10%; on Cannabinoid receptor 1 [2], 40%.

Compound `CCCCN1C(=O)NC(c2ccc(I)cc2)(c2ccc(I)cc2)C1=O` showed a pKi on Cannabinoid receptor 1 [3] of 5.74. On Cannabinoid receptor 1 [4], the Decrease was -74%.

On to `CC(C)CN1C(=O)C(c2ccc(Cl)cc2)(c2ccc(Cl)cc2)NC1=S`, for which the Displacement in experiment [1] is less than 20%; on Cannabinoid receptor 1 [2], 76.1%. The same compound had a pKi at Cannabinoid receptor 1 [3] of 5.68. The Decrease at Cannabinoid receptor 1 [4] is -74%.

As for `O=C1N(CCc2ccccc2)C(=S)NC1(c1ccc(Br)cc1)c1ccc(Br)cc1`, the Displacement is less than 10% in experiment [1] and 54.6% at Cannabinoid receptor 1 [2]. Moreover, the negative-log Ki (pKi) on Cannabinoid receptor 1 [5] was less than 5.00.

On to `CCCCCCCCN1C(=O)C(c2ccccc2)(c2ccccc2)NC1=S`, for which the Displacement in experiment [1] was less than 20%; on Cannabinoid receptor 1 [2], 38.8%.

Take `C=CCN1C(=O)C(c2ccc(Br)cc2)(c2ccc(Br)cc2)NC1=S`: the Displacement in experiment [1] was less than 15%; on Cannabinoid receptor 1 [2] it was 87.2%. This compound also gave a negative-log Ki (pKi) on Cannabinoid receptor 1 [3] of 6.06. Further, the Decrease on Cannabinoid receptor 1 [4] is -74%.

With `CCCCCCN1C(=O)C(c2ccc(Br)cc2)(c2ccc(Br)cc2)NC1=S`, the values for the Displacement (in experiment [1]; at Cannabinoid receptor 1 [2]) were less than 10% and 45.5%, respectively.

For the compound `CCCCN1C(=O)C(c2ccccc2)(c2ccccc2)NC1=S`, the Displacement in experiment [1] was less than 10%; at Cannabinoid receptor 1 [2] it was 42.8%.

As to `O=C1N(Cc2ccccc2)C(=S)NC1(c1ccccc1)c1ccccc1`, the Displacement was less than 10% in experiment [1] and 44.7% at Cannabinoid receptor 1 [2].

For the compound `C=CCN1C(=O)C(c2ccc(I)cc2)(c2ccc(I)cc2)NC1=S`, the Displacement is less than 20% in experiment [1] and 94.2% at Cannabinoid receptor 1 [2]. Also, the pKi at Cannabinoid receptor 1 [3] was 6.23. Moreover, the Decrease on Cannabinoid receptor 1 [4] is -74%.

Take `CCCCCCCCN1C(=O)C(c2ccc(Cl)cc2)(c2ccc(Cl)cc2)NC1=S`: the Displacement in experiment [1] is less than 10%; at Cannabinoid receptor 1 [2], 36.6%.

On to `O=C1N(CCCO)C(=S)NC1(c1ccccc1)c1ccccc1`, for which the Displacement in experiment [1] was less than 10%; at Cannabinoid receptor 1 [2], 20.8%.

On to `CCCCCCN1C(=O)C(c2ccccc2)(c2ccccc2)NC1=S`, for which the results for the Displacement (in experiment [1]; at Cannabinoid receptor 1 [2]) were less than 10% and 38.5%, respectively.

Regarding `CCN1C(=O)C(c2ccc(Br)cc2)(c2ccc(Br)cc2)NC1=S`, the Displacement in experiment [1] is less than 20%; on Cannabinoid receptor 1 [2], 90.9%. At Cannabinoid receptor 1 [3], this compound gave a negative logarithm of the Ki (pKi) of 5.66.

Take `C=CCN1C(=O)NC(c2ccc(I)cc2)(c2ccc(I)cc2)C1=O`: the Decrease at Cannabinoid receptor 1 [4] is -74%.

In the case of `O=C1NC(c2ccc(Br)cc2)(c2ccc(Br)cc2)C(=O)N1Cc1ccccc1`, the Decrease at Cannabinoid receptor 1 [4] was -74%.

Take `CCCCN1C(=O)NC(c2ccc(Br)cc2)(c2ccc(Br)cc2)C1=O`: the Decrease on Cannabinoid receptor 1 [4] is -74%.

As to `CC(C)CN1C(=O)C(c2ccc(Br)cc2)(c2ccc(Br)cc2)NC1=S`, the Displacement in experiment [1] is less than 20%; on Cannabinoid receptor 1 [2], 76.3%. Also, the pKi at Cannabinoid receptor 1 [3] is 5.75. Further, at Cannabinoid receptor 1 [4], the Decrease was -74%.

Regarding `COCCCN1C(=O)C(c2ccccc2)(c2ccccc2)NC1=S`, the results for the Displacement (in experiment [1]; at Cannabinoid receptor 1 [2]) were less than 15% and 29.4%, respectively.

For `CC(C)N1C(=O)C(c2ccccc2)(c2ccccc2)NC1=S`, the Displacement in experiment [1] is less than 10%; at Cannabinoid receptor 1 [2], 42.8%.

On to `O=C1N(CCc2ccccc2)C(=S)NC1(c1ccccc1)c1ccccc1`, for which the Displacement is less than 10% in experiment [1] and 29.3% on Cannabinoid receptor 1 [2].

Consider `CCCCCCCN1C(=O)C(c2ccc(Cl)cc2)(c2ccc(Cl)cc2)NC1=S`, for which the results for the Displacement (in experiment [1]; at Cannabinoid receptor 1 [2]) were less than 10% and 67.8%, respectively.

On to `O=C1N(Cc2ccco2)C(=S)NC1(c1ccccc1)c1ccccc1`, for which the Displacement was less than 15% in experiment [1] and 59.2% on Cannabinoid receptor 1 [2].

At Cannabinoid receptor 1 [3], `CCCCCCC(C)(C)c1cc(O)c2c(c1)OC(C)(C)[C@H]1CC=C(CO)C[C@H]21` [DEXANABINOL] had a pKi of 7.73. Also, the Increase at Cannabinoid receptor 1 [6] was determined as 130%.

For the compound `CC(C)N1C(=O)C(c2ccc(Br)cc2)(c2ccc(Br)cc2)NC1=S`, the results for the Displacement (in experiment [1]; at Cannabinoid receptor 1 [2]) were less than 15% and 91.7%, respectively. Further, the pKi at Cannabinoid receptor 1 [3] is 5.44.

For the compound `CCCCN1C(=O)C(c2ccc(Br)cc2)(c2ccc(Br)cc2)NC1=S`, the results for the Displacement (in experiment [1]; on Cannabinoid receptor 1 [2]) were less than 15% and 73.8%, respectively. Moreover, the pKi at Cannabinoid receptor 1 [3] was 5.85.

`CC(C)CN1C(=O)C(c2ccccc2)(c2ccccc2)NC1=S`: the values for the Displacement (in experiment [1]; on Cannabinoid receptor 1 [2]) were less than 10% and 34.6%, respectively.

As for `CCCCCCCN1C(=O)C(c2ccccc2)(c2ccccc2)NC1=S`, the Displacement was less than 10% in experiment [1] and 28.8% at Cannabinoid receptor 1 [2].

On to `CCCCN1C(=O)C(c2ccc(I)cc2)(c2ccc(I)cc2)NC1=S`, for which the Displacement in experiment [1] was less than 20%; at Cannabinoid receptor 1 [2] it was 77.4%. On Cannabinoid receptor 1 [3], the pKi was 6.14. Also, at Cannabinoid receptor 1 [4], the Decrease is -74%.

Consider `CCCCCCCN1C(=O)C(c2ccc(Br)cc2)(c2ccc(Br)cc2)NC1=S`, for which the Displacement was less than 10% in experiment [1] and 34.2% on Cannabinoid receptor 1 [2].

With `CCCCCCCCN1C(=O)C(c2ccc(Br)cc2)(c2ccc(Br)cc2)NC1=S`, the Displacement in experiment [1] is less than 10%; on Cannabinoid receptor 1 [2] it was 23.4%.
